High-throughput results: PubChem BioAssay, several laboratories
In the library only some 0.38% were active in any assay of this set; here they are far more common.
GSK3 alpha inh: inhibitors of human GSK-3 alpha kinase; 320,000 tested, 0.1% active; ADP-Glo luminescence, 60 min; P49840; inhibition, % at 10 µM;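 active = more than half of replicates show inhibition above 20%; inconclusive = some but at most half of replicates above 20% inhibition; inactive = no replicate shows inhibition above 20%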;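 note: GST-tagged GSK-3 alpha with peptide substrate and 25 µM ATP; 0% = DMSO neutral wells and 100% = GW8510 positive control wells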
Target sequence (P49840 whole entry, looked up): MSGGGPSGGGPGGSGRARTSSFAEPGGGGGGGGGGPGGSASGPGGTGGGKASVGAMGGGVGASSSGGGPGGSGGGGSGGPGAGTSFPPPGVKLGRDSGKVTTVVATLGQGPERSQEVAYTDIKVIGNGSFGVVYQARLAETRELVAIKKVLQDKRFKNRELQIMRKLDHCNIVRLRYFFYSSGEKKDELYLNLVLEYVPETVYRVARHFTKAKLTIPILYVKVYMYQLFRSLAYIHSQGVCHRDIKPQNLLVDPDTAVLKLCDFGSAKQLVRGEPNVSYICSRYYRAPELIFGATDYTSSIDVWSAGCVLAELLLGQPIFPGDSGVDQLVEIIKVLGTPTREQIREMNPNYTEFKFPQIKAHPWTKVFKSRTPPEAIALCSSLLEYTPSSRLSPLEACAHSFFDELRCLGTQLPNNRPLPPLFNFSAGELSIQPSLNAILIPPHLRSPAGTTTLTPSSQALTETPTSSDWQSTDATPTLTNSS
procasp3 activ: activates human procaspase-3; recombinant procaspase-3 D3A, Ac-DEVD-pNA absorbance 405 nm; activation, % at 8.5 µM; 330,000 tested, 0.11% active; AID 463141;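 active = activation above the mean of all tested compounds plus 3 SD, cut at about 21% in these data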;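 note: 0% = DMSO alone and 100% = DMSO wells spiked with extra 5 µM PC-3 D3A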
Target sequence (P42574 whole entry D9A/D28A/D175A): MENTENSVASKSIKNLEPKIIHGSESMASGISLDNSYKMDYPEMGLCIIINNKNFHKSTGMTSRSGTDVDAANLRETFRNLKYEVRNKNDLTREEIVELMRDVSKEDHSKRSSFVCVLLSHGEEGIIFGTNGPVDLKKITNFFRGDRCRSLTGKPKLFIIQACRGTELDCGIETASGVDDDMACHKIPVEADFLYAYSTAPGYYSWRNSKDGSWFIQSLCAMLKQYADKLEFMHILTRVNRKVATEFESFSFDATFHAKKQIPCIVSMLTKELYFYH
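assay system = Procaspase-3 D3A mutant | signal = absorbance at 405 nm, 0 and 120 min | times = 1 h preincubation plus 2 h reaction at 25 °C | repeats = single replicate | read-out = % activation between DMSO and enzyme-spiked controls | medium = Zinc-free HEPES saline buffer with Triton X-100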
A1 inh: inhibitors of the anti-apoptotic protein A1, read as caspase activation; MEF A1-2A-BIM cells, Caspase-Glo 3/7 luminescence, 3 h; percent of clofoctol response, vehicle zero; caspase activation, % (no concentration beside the values); 330,000 tested, 0.066% active;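 active = over half of replicate activation scores above 10%, or exactly half above 10 with the replicate mean above 10; inconclusive = replicate mean below 10 yet half the replicates above 10; inactive = over half of replicates below 10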
GSK3B inh: human GSK3beta kinase inhibition | P49841 | GST-GSK3beta kinase, ADP-Glo luminescence, 60 min; hits give low values | activity score (negative = inhibition), % at 10 µM | 300,000 tested, 0.038% active | AID 2097;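 active = more than half of replicate wells score below -50%, meaning over 50% inhibition versus plate controls; inconclusive = some replicates but at most half score below -50%; inactive = no replicate scores below -50%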;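 note: 0% = median DMSO wells and -100% = median GW8510 positive control wells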
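Assay system: GST-tagged human GSK3beta kinase, cell-free; Input: 1.6 ng GSK3beta; Medium: Tris/MgCl2 kinase buffer; Timing: 60 min enzyme reaction, room temperature; Signal: ADP-Glo luminescence quantifying ADP generated by kinase; Evaluation: score relative to plate controls; Benchmarks: DMSO neutral wells and GW8510 at 20 µM as positive.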
proCasp7 act: counter-screen for procaspase-3 activators: activators of human procaspase-7; recombinant procaspase-7, Ac-DEVD-pNA absorbance 405 nm; D23A/D198A/D206A triple mutant, cannot self-cleave; scale: DMSO 0, 5 µM enzyme 100; activation, % at 8.5 µM; 330,000 tested, 0.093% active;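 active = percent activation above the screen-wide mean plus 3 SD, cut at about 25% in these data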
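System: Procaspase-7 triple mutant (PC-7 D3A); measure: % activation from two-timepoint absorbance difference, scaled to controls; times: 1 h compound preincubation, 2 h substrate cleavage, 25 °C; also added: Ac-DEVD-pNA substrate, 400 µM as added; measured by: Epi-absorbance of released pNA at 405 nm, two timepoints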
STK33 kinase inh: inhibitors of human STK33 kinase; Q9BYT3; purified STK33, MBP phosphorylation, ADP-Glo luminescence; inhibition, % at 10 µM; 320,000 tested, 0.073% active;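 active = inhibition at or above 25%, using the most active replicate where run in duplicate; inactive = inhibition below 25%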
Starred values were filed as active, the others as inactive; u = inconclusive; x = no result given.

SMILES | GSK3 alpha inh | procasp3 activ | A1 inh | GSK3B inh | proCasp7 act | STK33 kinase inh
CCOC(=O)/C(=C\c1cccnc1)C(=O)c1cc(C(C)=O)c(Nc2ccccc2)s1 | -0.8 | -0.5 | 22.3* | -0.9 | -9.7 | -0.8
COc1ccc(-c2ncncc2-c2ccc(OC)c(OC)c2)c(O)c1 | 51.9* | x | -0.8 | 3.1 | x | -0.1
N#CCn1nnc(-c2ccc3c(c2)OCO3)n1 | 1.3 | 10.8 | 6.7* | -0.6 | -5.2 | 0.3
CC(C)(C)NC(=O)NC(=O)COC(=O)c1ccc2c(c1)S(=O)(=O)N=C1CCCCCN12 | 0.1 | -1.9 | 0.0 | 3.8 | -9.1 | -1.5
NNC(=O)CCC(=O)Nc1ccccc1 | -1.7 | 3.0 | -0.5 | -2.2 | -1.1 | 0.0
CC(OC(=O)c1ccc2c(=O)n3c(nc2c1)CCCCC3)C(N)=O (centres undefined) | x | -8.0 | 0.5 | 0.8 | 4.7 | -1.5
CC(=O)Nc1ccc(N2CCc3c(C)c(C#N)c4nc5ccccc5n4c32)cc1 | 2.0 | 64.9* | -0.1 | 3.2 | 89.6* | -0.3
CCOc1cc(/C=N/N=C(\N)c2nonc2N)cc(Br)c1OCc1cccc2ccccc12 | 0.1 | 1.4 | 6.4* | -0.9 | 2.8 | -1.7
COc1cccc(-c2ncc3ccccc3c2COC(=O)CCC(=O)O)c1 | 1.7 | -4.8 | -1.5 | x | 1.1 | -2.0
Cc1ccc(Nc2nc(NCCCN3CCOCC3)nc(N)c2[N+](=O)[O-])cc1C | x | 3.1 | 0.0 | -30.9 | 3.3 | x
CCCCn1c(/C=N/Nc2nc3ccccc3[nH]2)nc2ccccc21 | 1.0 | 25.4* | -0.4 | -0.9 | 2.3 | -0.5
COc1ccc(-c2sc3ccccc3c2/C=C/c2ccncc2)cc1 | 1.0 | -14.0 | u | x | -10.0 | -1.2
CCOc1ccc(-c2ccc(SC)nn2)cc1 | 20.4 | 9.3 | -10.0 | -14.8 | -0.3 | 31.1*
COc1cccc(C2C(C(=O)Nc3nc4ccccc4s3)=C(C)NC3=C2C(=O)CC(C)(C)C3)c1OC (centres undefined) | 0.7 | 45.1* | -1.6 | 2.4 | 22.7 | -1.3
Cc1c(C=O)c(C=O)c(C)n1Cc1ccccc1 | 0.3 | 4.0 | 9.3* | -1.8 | -4.3 | -2.4
COc1ccccc1NC(=O)Nc1ncccc1C | -0.5 | -0.1 | -0.5 | 3.4 | 0.5 | 30.0*
O=C(NCc1cccs1)C1CCCN1C(=O)Nc1ccc(Cl)cc1 (centres undefined) | -0.8 | 0.6 | 0.9 | -1.2 | 6.8 | -0.9
COC(=O)Nc1[nH]ncc1[N+](=O)[O-] | x | 2.8 | 0.1 | 1.7 | 0.8 | x
Oc1ccc(Br)cc1C1Nc2ccccc2S1 (centres undefined) | -4.2 | -10.5 | -5.3 | -1.0 | -3.0 | 2.1
Cc1cc(C)c(NC(=O)CN(C)C(=O)c2ccc(OCc3ccccc3)cc2)c(C)c1 | 4.2 | -1.3 | -0.9 | x | -6.5 | 0.4
O=C(O)c1cc(N/N=C/c2c(O)ccc3ccccc23)ccc1Cl | 2.8 | -14.7 | -2.8 | 0.6 | -27.0 | 43.5*
COc1cc(/C=C/C(=O)/C=C(O)/C=C/c2ccc(O)c(OC)c2)ccc1O | 2.4 | -30.5 | -0.1 | x | -22.9 | 61.1*
CCOc1cc(-c2c(C#N)c(N)nc3c2CCCC3C)ccc1O (centres undefined) | 0.0 | 2.5 | -0.5 | 1.0 | 5.8 | 1.1
O=C(CS(=O)c1ccc(C(F)(F)F)cc1[N+](=O)[O-])Oc1ccccc1 (centres undefined) | 0.7 | -5.9 | 9.2* | 6.3 | -5.8 | 2.5
CC(=O)c1ccc(Nc2c3c(c(C#N)c4nc5ccccc5n24)CCC3)cc1 | -1.3 | 10.4 | 1.5 | -1.2 | -5.5 | -2.0
SMILES | GSK3 alpha inh | procasp3 activ | A1 inh | GSK3B inh | proCasp7 act | STK33 kinase inh
COc1ccccc1NC(=O)c1ccc(Br)o1 | -2.0 | -7.6 | -2.4 | 0.8 | 1.2 | 7.6
CC(NC(=O)COC(=O)c1ccc2c(c1)S(=O)(=O)N=C1CCCCCN12)C12CC3CC(CC(C3)C1)C2 (centres undefined) | -2.8 | -1.0 | 7.2* | 1.1 | 9.8 | 0.1
N#C/C(=C(/O)c1ccco1)c1nc2ccccc2[nH]1 | -2.3 | -0.7 | -1.7 | -3.6 | 6.5 | 28.6*
Cc1ccc(NC(=S)Nc2ccc(F)cc2)c(C)c1 | 2.5 | -2.0 | 1.4 | -3.2 | -1.0 | -0.8
Cc1noc(C)c1CSCC(=O)N(C)CC(=O)Nc1ccc(Cl)c(Cl)c1 | 1.0 | -2.0 | 9.7* | 0.4 | -3.0 | -0.8
CSc1nc(NCC(C)O)c2c3c(sc2n1)CN(C)CC3 (centres undefined) | 48.4 | 11.2 | -0.3 | -54.4* | 8.6 | 3.7
O=C(O)c1ccc(NC(=O)c2cccc(C(=O)Nc3ccc(C(=O)O)cc3)n2)cc1 | 7.9 | 3.2 | 0.7 | -0.2 | -3.6 | 33.9*
COc1ccc(CNC(=O)C2CCN(c3nc(OC)nc(OC)n3)CC2)cc1 | 0.7 | 0.9 | 0.7 | 1.1 | 11.6 | -2.5
O=C(COC(=O)c1ccc[nH]c1=O)NCCCc1ccccc1 | -1.8 | 0.2 | 0.0 | x | 3.2 | -0.8
CCc1ccc(S(=O)(=O)Nc2cc3c(cc2C)n(C)c(=O)n3C)cc1 | -1.3 | -27.1 | 0.7 | -1.4 | 0.7 | 2.0
Cc1c(C)c(C)c(C(=O)CCc2cccc(NC(=O)CCC(=O)O)c2)c(C)c1C | -2.5 | 9.1 | 10.5* | -1.3 | -6.0 | -0.4
Cc1ncc(/C=C2\C(=O)Nc3ccccc32)[nH]1 | 7.1 | -0.9 | -1.1 | 0.1 | -3.6 | 76.0*
CC1=C(C(=O)OCc2ccc3c(c2)OCO3)C(c2ccccc2)NC(=O)N1 (centres undefined) | 62.5* | -2.0 | -0.8 | 0.4 | 2.5 | -1.4
CC(=O)Nc1ccc(NC(=O)C(C)OC(=O)/C=C/c2cn(-c3ccccc3)nc2-c2cccnc2)cc1 (centres undefined) | -0.9 | 7.4 | 15.7* | -0.5 | 12.6 | -1.0
O=C(O)CC1SC(N/N=C/c2ccc(Br)cc2)NC1=O (centres undefined) | -5.1 | -5.2 | 0.0 | -1.7 | 2.7 | 0.1
COc1cc(C=C(C(C)=O)C(C)=O)ccc1O | -2.3 | -0.9 | 0.2 | -3.3 | 9.9 | 0.5
O=C(Nc1cccc(-c2cn3cccnc3n2)c1)c1ccco1 | -2.0 | 1.3 | 0.5 | -7.8 | -1.8 | 8.7
CCOc1cc(/C=C(\C#N)c2[nH]nc(N)c2C#N)ccc1O | 37.1 | -11.1 | 0.0 | 3.4 | -4.8 | 34.9*
